Laboratory results from ChEMBL document CHEMBL3102810, “Alkylamino derivatives of pyrazinamide: synthesis and antimycobacterial evaluation” (Bioorg Med Chem Lett, 2014).
In brackets after ≈: the same amount, converted by molar mass. Activity calls are given as the source filed them. The rule behind the calls is not given here.

Key:
[1] = test system: Staphylococcus epidermidis; experiment: Antibacterial activity against Staphylococcus epidermidis H 6966/08 after 48 hrs by microdilution broth method; format: functional; details: for MIC95: H 6966/08, 48 h
Summary of the method: (§1)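 Antibacterial screen with compound concentrations up to a highest level of 500 µM. Results expressed as MIC in µM.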

[2] = test system: Staphylococcus epidermidis; experiment: Antibacterial activity against Staphylococcus epidermidis H 6966/08 after 24 hrs by microdilution broth method; format: functional; details: H 6966/08, 24 h; summary of the method: as §1
[3] = test system: Nakaseomyces glabratus; experiment: Antifungal activity against Candida glabrata 20/I after 72 to 120 hrs by microdilution broth method; format: functional, organism-based
[4] = test system: Lichtheimia corymbifera; experiment: Antifungal activity against Absidia corymbifera 272 after 72 to 120 hrs by microdilution broth method; format: functional, organism-based
[5] = test system: Trichophyton mentagrophytes; experiment: Antifungal activity against Trichophyton mentagrophytes 445 after 72 to 120 hrs by microdilution broth method; format: functional, organism-based
[6] = Selectivity index, ratio of IC50 for human HepG2 cells to MIC for Mycobacterium tuberculosis H37Rv CNCTC My 331/88; format: toxicity, cell-based; details: read-out: Selectivity Index
Summary of the method: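 HepG2 human liver cell viability was measured by a colorimetric tetrazolium-reduction assay, and IC50 was derived from the toxicity curves. MIC against M. tuberculosis H37Rv came from the alamar blue microplate assay at pH 5.6. SI = IC50/MIC, both in molar units.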

[7] = test system: HepG2; experiment: Cytotoxicity against human HepG2 cells after 24 hrs; format: cell-based; details: HepG2, 24 h
Summary of the method: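 HepG2 human liver cells; loss of viability measured by a colorimetric tetrazolium-reduction assay. IC50 derived from the toxicity curves. Where limited solubility in the culture medium capped the tested concentration, only an estimate of the toxic concentration was given.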

[8] = test system: Trichophyton mentagrophytes; experiment: Antifungal activity against Trichophyton mentagrophytes after 72 to 120 hrs by microdilution broth method; format: functional, organism-based
[9] = test system: Klebsiella pneumoniae; experiment: Antibacterial activity against Klebsiella pneumoniae D 11750/08 after 24 to 48 hrs by microdilution broth method; format: functional, organism-based; summary of the method: as §1
[10] = test system: Trichosporon asahii; experiment: Antifungal activity against Trichosporon asahii 1188 after 72 to 120 hrs by microdilution broth method; format: functional, organism-based
[11] = test system: Aspergillus fumigatus; experiment: Antifungal activity against Aspergillus fumigatus 231 after 72 to 120 hrs by microdilution broth method; format: functional, organism-based
[12] = test system: Mycobacterium avium; experiment: Antimycobacterial activity against pyrazinamide-resistant Mycobacterium avium CNCTC My 152/73 after 5 days by microplate alamar blue assay; format: functional; details: CNCTC My 152/73, 120 h
Summary of the method: (§2)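 Microplate alamar blue assay run at pH 5.6, using conditions optimized for pyrazinamide. Strains came from the Czech National Collection of Type Cultures. MIC was read in µg/mL and converted to µM using molecular weight.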

[13] = test system: Mycobacterium avium; experiment: Antimycobacterial activity against pyrazinamide-resistant Mycobacterium avium CNCTC My 80/72 after 5 days by microplate alamar blue assay; format: functional; details: CNCTC My 80/72, 120 h; summary of the method: as §2
[14] = test system: Candida albicans; experiment: Antifungal activity against Candida albicans ATCC 44859 after 72 to 120 hrs by microdilution broth method; format: functional, organism-based
[15] = test system: Enterococcus sp.; experiment: Antibacterial activity against Enterococcus sp. J 14365/08 after 24 to 48 hrs by microdilution broth method; format: functional, organism-based; summary of the method: as §1
[16] = Lipophilicity, log K of the compound by HPLC analysis; format: physicochemical
[17] = test system: Mycobacterium tuberculosis; experiment: Antimycobacterial activity against Mycobacterium tuberculosis H37Rv CNCTC My 331/88 after 5 days by microplate alamar blue assay; format: functional; details: H37Rv CNCTC My 331/88, 120 h; summary of the method: as §2
[18] = test system: Staphylococcus aureus; experiment: Antibacterial activity against Staphylococcus aureus CCM 4516/08 after 24 to 48 hrs by microdilution broth method; format: functional, organism-based; summary of the method: as §1
[19] = test system: Staphylococcus epidermidis; experiment: Antibacterial activity against Staphylococcus epidermidis H 6966/08 up to 500 uM after 24 to 48 hrs by microdilution broth method; format: functional, organism-based; summary of the method: as §1
[20] = test system: Klebsiella pneumoniae; experiment: Antibacterial activity against ESBL positive Klebsiella pneumoniae J 14368/08 after 24 to 48 hrs by microdilution broth method; format: functional, organism-based; summary of the method: as §1
[21] = test system: Staphylococcus epidermidis; experiment: Antibacterial activity against methicillin-resistant Staphylococcus epidermidis H 5996/08 after 24 to 48 hrs by microdilution broth method; format: functional, organism-based
[22] = test system: Pseudomonas aeruginosa; experiment: Antibacterial activity against Pseudomonas aeruginosa CCM 1961 after 24 to 48 hrs by microdilution broth method; format: functional, organism-based; summary of the method: as §1
[23] = test system: Escherichia coli; experiment: Antibacterial activity against Escherichia coli CCM 4517 after 24 to 48 hrs by microdilution broth method; format: functional, organism-based; summary of the method: as §1
[24] = test system: Candida tropicalis; experiment: Antifungal activity against Candida tropicalis 156 after 72 to 120 hrs by microdilution broth method; format: functional, organism-based
[25] = test system: Mycobacterium kansasii; experiment: Antimycobacterial activity against pyrazinamide-resistant Mycobacterium kansasii CNCTC My 235/80 after 5 days by microplate alamar blue assay; format: functional; details: CNCTC My 235/80, 120 h; summary of the method: as §2
[26] = test system: Pichia kudriavzevii; experiment: Antifungal activity against Candida krusei E28 after 72 to 120 hrs by microdilution broth method; format: functional, organism-based
[27] = test system: Mycolicibacterium fortuitum; experiment: Antimycobacterial activity against pyrazinamide-resistant Mycobacterium fortuitum; format: functional
[28] = test system: Mycobacterium kansasii; experiment: Antimycobacterial activity against pyrazinamide-resistant Mycobacterium kansasii; format: functional
[29] = test system: Mycolicibacterium smegmatis; experiment: Antimycobacterial activity against pyrazinamide-resistant Mycobacterium smegmatis; format: functional
[30] = test system: Mycobacterium avium; experiment: Antimycobacterial activity against pyrazinamide-resistant Mycobacterium avium; format: functional
[31] = test system: Mycobacterium tuberculosis; experiment: Antimycobacterial activity against pyrazinamide-sensitive Mycobacterium tuberculosis; format: functional

Row | Structure (SMILES) | MIC95 [1] | MIC95 [2] | Activity [3] | Activity [4] | Activity [5] | Activity [8] | Activity [9] | Activity [10] | Activity [11] | MIC [12] | MIC [13] | Activity [14] | Activity [15] | log K [16] | MIC [17] | Activity [18] | Activity [20] | Activity [21] | Activity [22] | Activity [23] | other results
1 | O=C(O)c1cn(C2CC2)c2cc(N3CCNCC3)c(F)cc2c1=O [CIPROFLOXACIN] | 250 µM (≈ 82.8 µg/mL) | 250 µM (≈ 82.8 µg/mL) |  |  |  |  |  |  |  |  |  |  |  |  |  |  |  |  |  |  | 
2 | CC1(C)S[C@@H]2[C@H](NC(=O)Cc3ccccc3)C(=O)N2[C@H]1C(=O)O [PENICILLIN G] | 250 µM (≈ 83.6 µg/mL) | 125 µM (≈ 41.8 µg/mL) |  |  |  |  |  |  |  |  |  |  |  |  |  |  |  |  |  |  | 
3 | NC(=O)c1cncc(Cl)n1 |  |  | inactive | inactive | inactive | inactive | inactive | inactive | inactive | > 100 µg/mL | > 100 µg/mL | inactive | inactive | -0.4165 | 635 µM | inactive | inactive | inactive | inactive | inactive | selectivity ratio [6]: 5.5; Activity [1]: inactive; IC50 [7]: 3500 µM; Activity [19]: inactive; Activity [24]: inactive; MIC [25]: > 100 µg/mL; Activity [26]: inactive
4 | CCCCCCNc1cncc(C(N)=O)n1 | 125 µM (≈ 27.8 µg/mL) | 62.5 µM (≈ 13.9 µg/mL) | inactive | inactive | inactive | inactive | inactive | inactive | inactive | > 100 µg/mL | > 100 µg/mL | inactive | inactive | 0.2051 | 100 µg/mL | inactive | inactive | inactive | inactive | inactive | Activity [24]: inactive; MIC [25]: > 100 µg/mL; Activity [26]: inactive
5 | NC[C@@H]1O[C@H](O[C@H]2[C@@H](O)[C@H](O[C@@H]3[C@@H](O)[C@H](N)C[C@H](N)[C@H]3O[C@H]3O[C@H](CN)[C@@H](O)[C@H](O)[C@H]3N)O[C@@H]2CO)[C@H](N)[C@@H](O)[C@@H]1O [FRAMYCETIN] | 15.6 µM (≈ 9.6 µg/mL) | 7.81 µM (≈ 4.8 µg/mL) |  |  |  |  |  |  |  |  |  |  |  |  |  |  |  |  |  |  | 
6 | CCCCCCCNc1cnc(C(N)=O)cn1 |  |  | inactive | inactive | inactive | inactive | inactive | inactive | inactive | > 100 µg/mL | > 100 µg/mL | inactive | inactive | 0.4658 | 53 µM | inactive | inactive | inactive | inactive | inactive | selectivity ratio [6]: > 4.7; Activity [1]: inactive; IC50 [7]: > 250 µM; Activity [19]: inactive; Activity [24]: inactive; MIC [25]: 53 µM; Activity [26]: inactive
7 | NC(=O)c1cnc(Cl)cn1 |  |  | inactive | inactive | inactive | inactive | inactive | inactive | inactive | > 100 µg/mL | > 100 µg/mL | inactive | inactive | -0.3891 | 317 µM | inactive | inactive | inactive | inactive | inactive | MIC [27]: 8 µg/mL (≈ 50.8 µM); selectivity ratio [6]: 5; Activity [1]: inactive; IC50 [7]: 1600 µM; MIC [28]: 8 µg/mL (≈ 50.8 µM); Activity [19]: inactive; MIC [29]: 8 µg/mL (≈ 50.8 µM); MIC [30]: 8 µg/mL (≈ 50.8 µM); MIC [31]: 8 µg/mL (≈ 50.8 µM); Activity [24]: inactive; MIC [25]: 79 µM; Activity [26]: inactive
